Series [1] deals with Leishmania chagasi. As to the kind of experiment: Antileishmanial activity against Leishmania chagasi intracellular amastigotes infected in hamster macrophages after 48 hrs […]. In kind it is functional, organism-based. The method in brief:
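Intracellular amastigotes tested in infected macrophages, with pentavalent antimony as standard. Amastigotes were obtained from hamster spleens 60–70 days postinfection. Parasite burden was scored as the mean number of amastigotes per macrophage over 500 cells. Result expressed as IC50.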

Series [2] is described as follows: Cytotoxicity against human macrophages after 48 hrs by MTT assay. In kind it is cell-based, Macrophage. Background: Tetrazolium dyes change colour on reduction, which living cells bring about.
Series [3] concerns Leishmania chagasi. As to the kind of experiment: Antileishmanial activity against Leishmania chagasi promastigotes infected in hamster after 48 hrs by MTT assay. The series is classed as functional, organism-based. The method in brief:
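Promastigotes maintained in M-199 with 10% calf serum and 0.25% hemin at 24 °C, seeded at 1 × 10^6 cells/well. Incubated with 0.488–500 µg/mL for 48 h at 24 °C, pentamidine as standard. Viability by MTT at 570 nm.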

Series [4] can be described thus: Toxicity in BALB/c mouse erythrocytes assessed as hemolysis at 6.25 ug/ml after 2 hrs. The series is classed as cell-based, Erythrocyte. The following applies: read-out: Activity. In short, it runs like this: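 A 3% suspension of BALB/c mouse erythrocytes incubated with compounds for 2 h at 25 °C. Supernatant absorbance read at 550 nm.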
Series [5] in a line: Selectivity index, ratio of IC50 for human macrophages to IC50 for antileishmanial activity against Leishmania chagasi intracellular amastigotes. The series is classed as functional. In short, it runs like this:
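Ratio of macrophage cytotoxicity IC50 (MTT, 48 h) to IC50 against L. chagasi intracellular amastigotes.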

The subject of another series is Trypanosoma cruzi. Kind of series: Antitrypanosomal activity against Trypanosoma cruzi Y infected in […] LLC-MK2 cells after 24 hrs by MTT assay. The series is classed as functional, organism-based. The following applies: LLC-MK2, 24 h. The method in brief: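 Free trypomastigotes (Y strain) from LLC-MK2 cultures, seeded at 1 × 10^6 cells/well. Incubated up to 100 µg/mL for 24 h at 37 °C in 5% CO2, benznidazole as standard. Viability by MTT conversion, formazan extracted with 10% SDS for 18 h at 24 °C. IC50 in µg/mL.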

The nature of series [6]: Antiinflammatory activity in rat neonatal brain microglia cells assessed as phorbol 12-myristate 13-acetate-stimulated superoxide release. In kind it is functional, cell-based. In short, it runs like this:
(§1)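 Rat neonatal brain microglia, 2 × 10^5 cells per well, primed with E. coli LPS (0.3 ng/mL) for 17 h at 35.9 °C in 5% CO2. Cells were washed with HBSS, exposed to compounds (0.1–10 µM) or DMSO vehicle for 15 min, then stimulated with PMA (1 µM) for 70 min. O2-, TXB2 and LDH release were measured, duplicates, two independent experiments. IC50 for O2- and TXB2. LDH50 is the concentration giving 50% of the LDH release seen with 0.1% Triton X-100.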

A short description of series [7]: Antiinflammatory activity in rat neonatal brain microglia cells assessed as phorbol 12-myristate 13-acetate-stimulated thromboxane B2 release. The series is classed as functional, cell-based. The method in brief:
as §1

A short description of series [8]: Antiinflammatory activity in rat neonatal brain microglia cells assessed as drug level causing 50% LDH release. The series is classed as functional, cell-based. The method in brief:
as §1

The test system of a further series is MDA-MB-435. As to the kind of experiment: Cytotoxicity against human MDA-MB-435 cells. In kind it is functional, cell-based.
A further series has as its system HCT-8. As to the kind of experiment: Cytotoxicity against human HCT8 cells. The series is classed as functional, cell-based.
The next series has as its system SF-295. Kind of series: Cytotoxicity against human SF295 cells. In kind it is functional, cell-based.
A further series deals with HL-60. As to the kind of experiment: Cytotoxicity against human HL60 cells. The series is classed as functional, cell-based.
Series [9] can be described thus: Selectivity index, ratio of mouse peritoneal macrophages to Antitrypanosomal activity against Trypanosoma cruzi Y.
In another series the test system is Macrophage. As to the kind of experiment: Induction of nitric oxide in BALB/c mouse peritoneal macrophages at 4 ug/mL after 24 hrs by griess assay. The series is classed as functional, cell-based. The method in brief:
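Peritoneal macrophages incubated 24 h at 37 °C with compound at 4 µg/mL. LPS at 50 µg/mL served as the internal activation control. NO measured by Griess reaction, absorbance at 540 nm.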
In general terms: The Griess reaction detects nitrite, a stable product of nitric oxide.

Series [10] concerns Leishmania chagasi. Kind of series: Induction of morphological changes in Leishmania chagasi promastigotes assessed as mitochondrial swelling at 17 ug/ml after 3 hrs by electron microscopy. The series is classed as functional, organism-based. The method in brief: (§2)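 Promastigotes (kept in M-199 with 10% calf serum and 0.25% hemin at 24 °C) incubated with compound at 17 µg/mL at 24 °C for 0, 1, 3, 5 or 7 h. Cells then processed for transmission electron microscopy and compared with an untreated control for ultrastructural changes.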

Series [11] deals with Leishmania chagasi. Kind of series: Induction of morphological changes in Leishmania chagasi promastigotes assessed as increase in vacuoles at 17 ug/ml after 3 hrs by electron microscopy. The series is classed as functional, organism-based. In short, it runs like this: as §2
Series [12] has as its system Leishmania chagasi. Kind of series: Induction of morphological changes in Leishmania chagasi promastigotes assessed as abnormal chromatin at 17 ug/ml after 3 hrs by electron microscopy. The series is classed as functional, organism-based. In short, it runs like this: as §2
The subject of series [13] is Leishmania chagasi. Kind of series: Induction of morphological changes in Leishmania chagasi promastigotes assessed as flagellar blebs at 17 ug/ml after 3 hrs by electron microscopy. In kind it is functional, organism-based. In short, it runs like this: as §2
Series [14] deals with Leishmania chagasi. Kind of series: Induction of morphological changes in Leishmania chagasi promastigotes assessed as cell membrane detachment at 17 ug/ml after 5 hrs by electron microscopy. The series is classed as functional, organism-based. In short, it runs like this:
as §2

Series [15] concerns Leishmania chagasi. Kind of series: Induction of morphological changes in Leishmania chagasi promastigotes assessed as nuclear destruction with chromatin decondensation at 17 ug/ml after 5 hrs by electron microscopy. In kind it is functional, organism-based. The method in brief:
as §2

The subject of series [16] is Leishmania chagasi. As to the kind of experiment: Induction of morphological changes in Leishmania chagasi promastigotes assessed as nuclear membrane blebs at 17 ug/ml after 5 hrs by electron microscopy. The series is classed as functional, organism-based. The method in brief: as §2
Setting [17] is: Leishmania chagasi, 48 h, read-out: IC50.
[18] abbreviates: Homo sapiens, Macrophage, 48 h, read-out: IC50.

The IC50 is the concentration needed to halve the response being measured.

Values after ≈ are worked out from the molar mass of the structure shown. Active and inactive are the calls of the source. The rule behind the calls is not given here.

On to MEGLUMINE ANTIMONATE, for which the IC50 in the series with Leishmania chagasi [1] was 21 µg/mL; in series [2] (macrophage), more than 1000 µg/mL.

For the molecule `CCCC[C@H](CC)C[C@]1(CC)C=C(CC)/C(=C\C(=O)OC)O1`, the IC50 in the series on Leishmania chagasi [1] (setting [17]) is 3.4 µg/mL (≈ 11 µM); in the series with Leishmania chagasi [3], 3.9 µg/mL (≈ 12.6 µM); in [2] (setting [18]), 31.6 µg/mL (≈ 102 µM); in the series on Trypanosoma cruzi, 31.6 µg/mL (≈ 102 µM); in [6], more than 10 µM; in [7], more than 10 µM. For the same molecule, the IC50 is more than 10 µM in series [8]; 6.5 µg/mL (≈ 21.1 µM) in the series with MDA-MB-435; 8 µg/mL (≈ 25.9 µM) in the series on HCT-8; 16.8 µg/mL (≈ 54.5 µM) in the series on SF-295; 15.2 µg/mL (≈ 49.3 µM) in the series with HL-60. In addition, the hemolysis at 2 h, 6.25 ug/ml in [4] amounted to 0%. Moreover, the Selectivity index was 9.2 in [5] and 1 in [9].

Regarding `CC/C=C/[C@H](CC)C[C@]1(CC)C=C(CC)/C(=C/C(=O)OC)O1`, the IC50 is 1.6 µg/mL (≈ 5.22 µM) with Leishmania chagasi [1] (setting [17]); 8.5 µg/mL (≈ 27.7 µM) in the series on Leishmania chagasi [3]; 30.2 µg/mL (≈ 98.5 µM) in [2] (setting [18]); 16.5 µg/mL (≈ 53.8 µM) in the series on Trypanosoma cruzi; more than 10 µM in series [6]; more than 10 µM in series [7]. For the same molecule, the IC50 in series [8] is more than 10 µM; in the series with MDA-MB-435, 9.6 µg/mL (≈ 31.3 µM); with HCT-8, 7.2 µg/mL (≈ 23.5 µM); in the series with SF-295 it was 11.4 µg/mL (≈ 37.2 µM); in the series with HL-60 it was 8.6 µg/mL (≈ 28.1 µM). In [4], the hemolysis at 2 h, 6.25 ug/ml is 7.24%. Besides, the Selectivity index in series [5] is on record as 18.6; in series [9], 1.8.

Turning to `CC/C=C/[C@H](CC)C[C@@]1(C)C[C@@H](CC)[C@@H](CC(=O)OC)OO1` [PLAKORTIN], the IC50 in the series with Leishmania chagasi [3] is 6 µg/mL (≈ 19.2 µM); in series [2] (setting [18]), 4.7 µg/mL (≈ 15 µM); in series [6] it was more than 1 µM; in series [7], more than 1 µM; in [8] it was more than 10 µM; in the series with MDA-MB-435, 10.4 µg/mL (≈ 33.3 µM). Also, the IC50 in the series with HCT-8 is 3 µg/mL (≈ 9.6 µM); in the series on SF-295, 9.8 µg/mL (≈ 31.4 µM); in the series on HL-60 it was 13.3 µg/mL (≈ 42.6 µM). Also, the hemolysis at 2 h, 6.25 ug/ml in series [4] is 0%.

In the case of `CC/C=C/[C@H](CC)C[C@]1(C)C=C(CC)/C(=C/C(=O)OC)O1` [SPONGOSORITIN A], the IC50 in the series with Leishmania chagasi [1] (setting [17]) was 3.1 µg/mL (≈ 10.6 µM); with Leishmania chagasi [3] it was 2.5 µg/mL (≈ 8.55 µM); in [2] (setting [18]), 29.8 µg/mL (≈ 102 µM); with Trypanosoma cruzi, 25.7 µg/mL (≈ 87.9 µM); in [6], more than 10 µM; in series [7], more than 10 µM. The IC50 was more than 10 µM in series [8]; more than 25 µg/mL with MDA-MB-435; more than 25 µg/mL in the series on HCT-8; more than 25 µg/mL with SF-295; more than 25 µg/mL in the series with HL-60. Further, the hemolysis at 2 h, 6.25 ug/ml in series [4] is 1.8%. Moreover, the Selectivity index is recorded as 9.6 in series [5] and 1.15 in series [9].

With `CC/C=C/[C@H](CC)C/C(=C/[C@@]1(CC)C[C@H](CC)[C@H](CC(=O)O)OO1)CC` [PLAKORTIDE N], the IC50 in the series with Leishmania chagasi [1] (setting [17]) is 0.5 µg/mL (≈ 1.36 µM); with Leishmania chagasi [3], 1.9 µg/mL (≈ 5.18 µM); in [2] (setting [18]), 16.6 µg/mL (≈ 45.3 µM); in the series with Trypanosoma cruzi, 2.3 µg/mL (≈ 6.27 µM); in series [6], more than 10 µM; in series [7] it was 0.93 µM. The IC50 in series [8] was more than 10 µM. For the same molecule, the hemolysis at 2 h, 6.25 ug/ml in series [4] is 0%. The Selectivity index in [5] was found to be 31.7; in series [9], 7.1. In the series on Macrophage, the result was inactive. In addition, the outcome in the series on Leishmania chagasi [10], with Leishmania chagasi [11], in the series on Leishmania chagasi [12], in the series on Leishmania chagasi [13], with Leishmania chagasi [14] and with Leishmania chagasi [15] was Active. Besides, in the series with Leishmania chagasi [16], the result was Active.

As to `N=C(N)c1ccc(OCCCCCOc2ccc(C(=N)N)cc2)cc1` [PENTAMIDINE], the IC50 amounted to 0.1 µg/mL (≈ 0.294 µM) in the series on Leishmania chagasi [3] and 8.7 µg/mL (≈ 25.6 µM) in [2] (setting [18]).

Regarding `O=C(Cn1ccnc1[N+](=O)[O-])NCc1ccccc1` [BENZNIDAZOLE], the IC50 with Trypanosoma cruzi amounted to 36.3 µg/mL (≈ 139 µM).

For the origin of these results see ChEMBL document CHEMBL1144707, “Antiparasitic, antineuroinflammatory, and cytotoxic polyketides from the marine sponge Plakortis angulospiculatus collected in Brazil” (J Nat Prod, 2008).
